ChEMBL document CHEMBL1158764, “Cytotoxic sesquiterpene lactones from Eupatorium kiirunense, a coastal plant of Taiwan” (2005)
In brackets after ≈: the same amount, converted by molar mass.

Key:
Assay type in all cases: functional
Conditions in all cases: read-out: ED50 (the source's name)
KB = assay: Cytotoxicity against human KB cells by methylene blue staining method
Summary of the method: (§1)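 Tumor cells cultured in RPMI-1640 medium and exposed to test sample for 72 h. Growth inhibition read by methylene blue staining (absorbance). ED50 taken as the concentration giving 50% reduction of absorbance relative to untreated cells.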

HeLa = assay: Cytotoxicity against human HeLa cells by methylene blue staining method; summary of the method: as §1
[1] = Cytotoxicity against human HEPA 59T/VGH cells by methylene blue staining method; summary of the method: as §1

| SMILES | EC50 (KB) [µg/mL] | EC50 (HeLa) [µg/mL] | EC50 [1] [µg/mL] |
| --- | --- | --- | --- |
| C=C1C(=O)O[C@H]2/C=C(/COC(C)=O)[C@@H](O)C[C@H]3O[C@@]3(C)C[C@@H](OC(=O)/C(C)=C/C)[C@@H]12 | 4.3 (≈ 10.2 µM) | 7.5 (≈ 17.8 µM) | 7 (≈ 16.6 µM) |
| C=C1C(=O)O[C@H]2/C=C(/C)[C@H](O)C[C@H]3O[C@@]3(C)C[C@@H](OC(=O)/C(C)=C/C)[C@@H]12 | 3.2 (≈ 8.83 µM) | 3.1 (≈ 8.55 µM) | 4.4 (≈ 12.1 µM) |
| COc1cccc2c1C(=O)c1c(O)c3c(c(O)c1C2=O)C[C@@](O)(C(=O)CO)C[C@@H]3O[C@H]1C[C@H](N)[C@H](O)[C@H](C)O1 [DOXORUBICIN] | 0.15 (≈ 0.276 µM) | 0.14 (≈ 0.258 µM) | 0.19 (≈ 0.35 µM) |
| C=C1C(=O)O[C@@H]2/C=C(\C)C(=O)/C=C/[C@](C)(O)C[C@@H](OC(=O)/C(C)=C/C)[C@@H]12 [EUPAHELIANGOLIDE A] | 3.5 (≈ 9.71 µM) | 3.3 (≈ 9.16 µM) | 3.5 (≈ 9.71 µM) |
| C=C1C(=O)O[C@H]2[C@H]1[C@H](OC(=O)/C(C)=C/C)CC(=C)[C@H](O)[C@@H]1O[C@@H]1[C@]1(C)O[C@H]21 [EUPAKIRUNSIN A] | 5.5 (≈ 14.6 µM) | 8.9 (≈ 23.6 µM) | 4.4 (≈ 11.7 µM) |
| C=C1C(=O)O[C@H]2/C=C(\C)[C@H](O)/C=C\[C@](C)(O)C[C@@H](OC(=O)/C(C)=C/C)[C@@H]12 [EUPAKIRUNSIN B] | > 20 | > 20 | > 20 |
| C=C1C(=O)O[C@H]2[C@H]1[C@H](OC(=O)/C(C)=C/C)C[C@H](C)[C@H](O)CC(=O)[C@]1(C)O[C@H]21 [EUPAKIRUNSIN C] | 8.1 (≈ 21.4 µM) | 7.1 (≈ 18.8 µM) | 8.6 (≈ 22.7 µM) |
| C=C1C(=O)O[C@H]2/C=C(\C)[C@]3(O)CC[C@](C)(C[C@@H](OC(=O)/C(C)=C/C)[C@@H]12)O3 [EUPAKIRUNSIN D] | 4.8 (≈ 13.2 µM) | 5.8 (≈ 16 µM) | 5 (≈ 13.8 µM) |
| C=C1C(=O)O[C@H]2/C=C(\C)C(=O)[C@@H]3O[C@H]3[C@](C)(O)C[C@@H](OC(=O)/C(C)=C/C)[C@@H]12 [EUPAKIRUNSIN E] | > 20 | > 20 | > 20 |
| C=C1C(=O)O[C@H]2/C=C(/C)[C@@H](O)C[C@H]3O[C@@]3(C)C[C@@H](OC(=O)/C(C)=C/C)[C@@H]12 [HELIANGIN] | 1.8 (≈ 4.97 µM) | 4.4 (≈ 12.1 µM) | 2 (≈ 5.52 µM) |
